Test results from ChEMBL document CHEMBL1123290, “Synthesis, antimalarial activity, and quantitative structure-activity relationships of tebuquine and a series of related 5-[(7-chloro-4-quinolinyl)amino]-3-[(alkylamino)methyl] [1,1'-biphenyl]-2-ols and N omega-oxides” (1986).

Key:
Format in all cases: functional
[1] = system: Mus musculus; experiment: Antimalarial activity of compound administered as a single subcutaneous dose of 10mg/kg, 72 hrs post infection measured as number of mice (Mus musculus) surviving at 60 days post infection
Summary of the method: (§1)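 Mice were infected with a normal drug-sensitive Plasmodium berghei strain. At 72 h postinfection each received one subcutaneous dose of compound dissolved or suspended in peanut oil, in five-mouse groups per dose. The read-out was the number of mice alive at 60 days postinfection, which were scored as cured.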

[2] = system: Plasmodium berghei; experiment: Antimalarial activity as 60-day survivors in infected mice (Mus musculus) after single 320mg/kg subcutaneous dose 72 hr post infection; summary of the method: as §1
[3] = system: Plasmodium berghei; experiment: Change in mean survival time for control (average 6.2 days) versus treated mice (Mus musculus) after 320 mg/kg subcutaneous dose
[4] = system: Plasmodium berghei; experiment: Change in mean survival time of Plasmodium berghei infected mice (Mus musculus) on 1.25 mg/kg subcutaneous dose
[5] = system: Mus musculus; experiment: Antimalarial activity, administered as a single subcutaneous dose of 640 mg/kg, 72 hrs post infection measured as number of mice (Mus musculus) surviving at 60 days post infection; summary of the method: as §1
[6] = system: Plasmodium berghei; experiment: Change in mean survival time for control (average 6.2 days) versus treated mice (Mus musculus) after 40 mg/kg subcutaneous dose
[7] = system: Plasmodium berghei; experiment: Antimalarial activity as 60-day survivors in infected mice (Mus musculus) after single 20 mg/kg subcutaneous dose 72hr post infection; summary of the method: as §1
[8] = system: Plasmodium berghei; experiment: Change in mean survival time of Plasmodium berghei infected mice (Mus musculus) after […] subcutaneous dose
[9] = system: Mus musculus; experiment: Antimalarial activity, administered as a single subcutaneous dose of 80 mg/kg, 72 hrs post infection measured as number of mice (Mus musculus) surviving at 60 days post infection; summary of the method: as §1
[10] = system: Plasmodium berghei; experiment: Change in mean survival time of Plasmodium berghei infected mice (Mus musculus) after 5 mg/kg subcutaneous dose
[11] = system: Mus musculus; experiment: Antimalarial activity, administered as a single subcutaneous dose of 40 mg/kg, 72 hrs post infection measured as number of mice (Mus musculus) surviving at 60 days post infection; summary of the method: as §1
[12] = system: Plasmodium berghei; experiment: Change in mean survival time for control (average 6.2 days) versus treated mice (Mus musculus) after 20 mg/kg subcutaneous dose
[13] = system: Plasmodium berghei; experiment: (§2) Change in mean survival time for control (average 6.2 days) versus treated mice (Mus musculus) 72 hrs after […] subcutaneous dose
[14] = system: Plasmodium berghei; experiment: as §2; remark: listed apart in the source
[15] = system: Plasmodium berghei; experiment: Change in mean survival time in control (average 6.2 days) versus treated mice (Mus musculus) after 80 mg/kg subcutaneous dose
[16] = system: Plasmodium berghei; experiment: Antimalarial activity as 60-day survivors in Plasmodium berghei infected mice (Mus musculus) after single 160mg/kg subcutaneous dose 72 hr post infection; summary of the method: as §1
[17] = system: Plasmodium berghei; experiment: Difference in mean survival time of Plasmodium berghei infected mice (Mus musculus) after 10 mg/kg subcutaneous dose
[18] = system: Plasmodium berghei; experiment: Change in mean survival time for control (average of 6.2 days) versus treated mice (Mus musculus) 72 hrs after 80 mg/kg subcutaneous dose
[19] = system: Plasmodium berghei; experiment: Change in mean survival time for control (average 6.2 days) versus treated mice (Mus musculus) 72 hrs after 640 mg/kg subcutaneous dose
[20] = system: Plasmodium berghei; experiment: Change in mean survival time for control (average 6.2 days) versus treated mice (Mus musculus) 72 hrs after 320 mg/kg subcutaneous dose
[21] = system: Plasmodium berghei; experiment: Change in mean survival time for control (average 6.2 days) versus treated mice (Mus musculus) 72 hrs after 5 mg/kg subcutaneous dose
[22] = system: Plasmodium berghei; experiment: Difference in mean survival time in mice (Mus musculus) (control = 6.2 days) after single 40mg/kg subcutaneous dose 72hr post infection
[23] = system: Plasmodium berghei; experiment: Change in mean survival time for control (average 6.2 days) versus treated mice (Mus musculus) 72 hrs after 160 mg/kg subcutaneous dose
[24] = system: Plasmodium berghei; experiment: Antimalarial activity in primary screen
[25] = system: Plasmodium berghei; experiment: Change in mean survival time for control (average 6.2 days) versus treated mice (Mus musculus) 72 hrs after […] subcutaneous dose
[26] = system: Plasmodium berghei; experiment: Change in mean survival time for control (average 6.2 days) versus treated mice (Mus musculus) 72 hrs after 10 mg/kg subcutaneous dose
[27] = system: Plasmodium berghei; experiment: Change in mean survival time for control (average 6.2 days) versus treated mice (Mus musculus) 72 hrs after 20 mg/kg subcutaneous dose
[28] = system: Plasmodium berghei; experiment: Change in mean survival time for control (average 6.2 days) versus treated mice (Mus musculus) after 160 mg/kg subcutaneous dose

SMILES	No. of mice cured [1]	No. of mice cured [2]	Delta MST [4] [days]	No. of mice cured [5]	Delta MST [6] [days]	No. of mice cured [7]	No. of mice cured [9]	No. of mice cured [11]	Delta MST [13] [days]	No. of mice cured [16]	Delta MST [18] [days]	Delta MST [19] [days]	Delta MST [20] [days]	Delta MST [21] [days]	Delta MST [22] [days]	Delta MST [23] [days]	ED30 [24] [mg/kg]	Delta MST [25] [days]	Delta MST [26] [days]	Delta MST [27] [days]	also measured
CN(C)Cc1cc(Nc2cc[n+]([O-])c3cc(Cl)ccc23)cc(-c2ccc(Cl)cc2)c1O	1	3	0	1	26.3	3	3	3	0	5	–	–	–	–	–	–	–	–	–	–	Delta MST [3]: 17.9 days; Delta MST [8]: 5 days; Delta MST [10]: 17.6 days; Delta MST [12]: 27.8 days; Delta MST [14]: 20.7 days; Delta MST [15]: 21.9 days; Delta MST [17]: 17.8 days
CCN(CC)Cc1cc(Nc2ccnc3cc(Cl)ccc23)cc(-c2cccc(F)c2F)c1O	1	4	–	4	–	2	3	3	0.7	2	33.3	19.8	19.8	13.7	39.4	35.1	8.7	6.7	16.7	22.2	–
CC(C)(C)NCc1cc(Nc2ccnc3cc(Cl)ccc23)cc(-c2ccc(F)cc2)c1O	1	–	–	–	–	1	1	3	1.7	1	12.4	14.4	16.6	8.9	15.2	11.9	–	7.5	16.5	18	–
CCN(CC)Cc1cc(Nc2cc[n+]([O-])c3cc(Cl)ccc23)cc(-c2ccc(Cl)cc2)c1O	2	5	0.7	5	36.9	3	5	4	–	5	–	–	–	–	–	–	9.2	–	–	–	Delta MST [8]: 1.3 days; Delta MST [10]: 5.7 days; Delta MST [12]: 20.9 days; Delta MST [17]: 14.2 days
CC(C)(C)NCc1cc(Nc2cc[n+]([O-])c3cc(Cl)ccc23)cc(-c2ccccc2)c1O	–	3	-0.3	3	21	1	1	1	–	2	–	–	–	–	–	–	–	–	–	–	Delta MST [3]: 14.5 days; Delta MST [8]: -0.1 days; Delta MST [10]: 4.5 days; Delta MST [12]: 21 days; Delta MST [14]: 14 days; Delta MST [15]: 15.5 days; Delta MST [28]: 23.2 days; Delta MST [17]: 12.5 days
CCN(CC)Cc1cc(Nc2ccnc3cc(Cl)ccc23)cc(-c2ccccc2)c1O	2	5	–	5	–	5	5	5	0.3	5	–	–	–	0.7	–	–	10.4	0.3	11.9	–	–
CC(C)(C)NCc1cc(Nc2ccnc3cc(Cl)ccc23)cc(-c2ccc(C(F)(F)F)cc2)c1O	1	–	–	3	–	–	–	2	0.2	–	10.7	11.7	12.1	11.8	14.9	9.1	–	3.4	10.4	21.2	–
CCN(CC)Cc1cc(Nc2ccnc3cc(Cl)ccc23)cc(-c2c(F)c(F)c(F)c(F)c2F)c1O	2	5	–	5	–	1	5	4	3.5	4	–	–	–	12.9	20.5	47	7.4	7.9	18.8	18.8	–
CCN(CC)Cc1cc(Nc2ccnc3cc(Cl)ccc23)cc(-c2ccc(C(F)(F)F)cc2)c1O	1	–	–	1	–	2	2	2	0	–	12	17	10.1	11	13	11.9	9.8	2	18.9	19.4	–
CCN(CC)Cc1cc(Nc2ccnc3cc(Cl)ccc23)cc(-c2ccc(Cl)cc2)c1O [TEBAQUINE]	1	2	–	1	–	1	5	5	0.1	4	–	11.9	11.2	20.7	–	11.9	–	0.1	30.2	33.7	–
